Reference: ChEMBL document CHEMBL1641466, “Structure based evolution of a novel series of positive modulators of the AMPA receptor” (Bioorg Med Chem Lett, 2011)
Values after ≈ are worked out from the molar mass of the structure shown.

Tests used:
[1] = biological target: Glutamate receptor 2 (Homo sapiens, UniProt P42262); assay: Modulatory activity at GluA2 receptor LBD
[2] = Half life in Wistar rat at 2 mg/kg, iv and 10 mg/kg, po; format: ADME, organism-based; settings: in vivo
[3] = Intrinsic clearance in rat microsomes assessed per mg of protein; format: ADME, Microsome
[4] = Intrinsic clearance in human microsomes assessed per mg of protein; format: ADME, Microsome
[5] = Permeability from apical to basolateral side of human Caco2 cells; format: ADME, cell-based; settings: Caco-2, read-out: permeability
[6] = Permeability from basolateral to apical side of human Caco2 cells; format: ADME, cell-based; settings: Caco-2, read-out: permeability
[7] = Plasma concentration in Wistar rat at 1 mg/kg, iv and 5 mg/kg, po; format: ADME, organism-based
[8] = Half life in Wistar rat at 1 mg/kg, iv and 5 mg/kg, po; format: ADME, organism-based; settings: in vivo
Method in brief: (§1)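 Wistar BRL rats; pharmacokinetics from 1 mg/kg i.v. and 5 mg/kg p.o. dosing; plasma clearance, half-life and oral bioavailability (F%) derived.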

[9] = Bioavailability in Wistar rat at 1 mg/kg, iv and 5 mg/kg, po; format: ADME, organism-based; settings: in vivo; method in brief: as §1
[10] = Solubility of the compound; format: physicochemical
[11] = tested on: Hepatocyte; assay: Metabolic stability in rat hepatocytes assessed per cells; format: ADME, cell-based
[12] = Clearance in Wistar rat at 2 mg/kg, iv and 10 mg/kg, po; format: ADME, organism-based; settings: in vivo
[13] = Volume of distribution at steady state in Wistar rat at 2 mg/kg, iv and 10 mg/kg, po; format: ADME, organism-based; settings: in vivo, read-out: Vdss
[14] = Bioavailability in Wistar rat at 2 mg/kg, iv and 10 mg/kg, po; format: ADME, organism-based; settings: in vivo
[15] = Cmax in Wistar rat cerebrospinal fluid at 2 mg/kg, ip; format: ADME, organism-based; parameters: dose 2 mg/kg, route intraperitoneal
Method in brief: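 Wistar BRL rats dosed 2 mg/kg i.p.; drug concentration measured in CSF to gauge CNS exposure, Cmax reported.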

Sequence of Glutamate receptor 2 (P42262 whole entry, the tested form may be a part): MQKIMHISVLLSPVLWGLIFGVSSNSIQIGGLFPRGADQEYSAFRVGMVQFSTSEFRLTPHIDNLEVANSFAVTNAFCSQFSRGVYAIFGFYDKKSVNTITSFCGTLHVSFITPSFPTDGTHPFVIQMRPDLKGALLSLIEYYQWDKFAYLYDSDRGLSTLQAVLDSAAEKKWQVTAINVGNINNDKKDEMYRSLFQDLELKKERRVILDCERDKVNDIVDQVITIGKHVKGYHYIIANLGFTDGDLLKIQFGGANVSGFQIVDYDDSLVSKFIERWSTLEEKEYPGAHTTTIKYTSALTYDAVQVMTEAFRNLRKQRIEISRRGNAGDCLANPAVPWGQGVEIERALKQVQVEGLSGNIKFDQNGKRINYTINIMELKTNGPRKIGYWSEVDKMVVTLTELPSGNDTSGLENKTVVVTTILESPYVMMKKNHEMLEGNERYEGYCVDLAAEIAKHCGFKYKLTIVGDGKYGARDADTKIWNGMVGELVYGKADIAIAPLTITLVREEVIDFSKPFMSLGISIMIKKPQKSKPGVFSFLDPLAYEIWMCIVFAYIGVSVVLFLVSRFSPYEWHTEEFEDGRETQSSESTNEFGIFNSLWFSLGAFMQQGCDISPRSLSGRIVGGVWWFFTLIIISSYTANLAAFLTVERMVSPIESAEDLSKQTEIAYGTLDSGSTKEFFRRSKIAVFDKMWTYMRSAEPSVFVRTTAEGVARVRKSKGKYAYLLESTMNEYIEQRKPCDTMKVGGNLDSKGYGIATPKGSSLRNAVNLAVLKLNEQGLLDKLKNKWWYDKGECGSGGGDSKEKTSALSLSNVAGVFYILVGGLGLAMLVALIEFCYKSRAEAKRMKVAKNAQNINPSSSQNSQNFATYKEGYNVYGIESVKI

Row | SMILES | EC50 [1] [µM] | other results
1 | CC(C)S(=O)(=O)N[C@H]1Cc2ccc(Cc3ccc(C(F)(F)F)o3)cc2C1 | 1 | 
2 | CC(C)S(=O)(=O)N[C@H]1Cc2ccc(Cn3nc(C(F)(F)F)c4c3CCNC4)cc2C1 | 1.58 | 
3 | CC(C)S(=O)(=O)N[C@H]1Cc2ccc(Cn3nc(C(F)(F)F)c4c3CCCC4)cc2C1 | 1.26 | 
4 | COc1ccccc1S(=O)(=O)NC1CCc2cc(Cn3cc(CO)c(C(F)(F)F)n3)ccc21 (stereo not given) | 2 | 
5 | CS(=O)(=O)N[C@H]1Cc2ccc(Cn3cc(CO)c(C(F)(F)F)n3)cc2C1 | 7.94 | 
6 | CC(C)S(=O)(=O)NC[C@H](C)c1ccc(-n2cc(CO)c(C(F)(F)F)n2)cc1 |  | microsomal CLint [3]: < 12 µL/min/mg; microsomal CLint [4]: < 12 µL/min/mg; Papp A→B [5]: 20.6 ×10⁻⁶ cm/s; Papp B→A [6]: 28.7 ×10⁻⁶ cm/s; clearance [7]: 49.7 mL/min/kg; half-life [8]: 1 h; bioavailability [9]: 3.2%
7 | CC(C)S(=O)(=O)N[C@H]1Cc2ccc(Cn3ncc(CO)c3C(F)(F)F)cc2C1 | 3.98 | 
8 | CC(C)S(=O)(=O)NC1Cc2ccc(-n3cc(CO)c(C(F)(F)F)n3)cc2C1 (racemic) | > 31.6 | 
9 | CN(C)S(=O)(=O)N[C@@H]1Cc2ccc(Cn3cc(CO)c(C(F)(F)F)n3)cc2C1 | 1 | 
10 | CCn1nc(C(F)(F)F)cc1Cc1ccc2c(c1)C[C@@H](NS(=O)(=O)C(C)C)C2 | 1.26 | 
11 | O=S(=O)(N[C@H]1Cc2ccc(Cn3cc(CO)c(C(F)(F)F)n3)cc2C1)C(F)(F)F | 5.01 | 
12 | CC(C)S(=O)(=O)N[C@H]1Cc2ccc(Cn3cc(CF)c(C(F)(F)F)n3)cc2C1 | 1.26 | 
13 | CC(C)S(=O)(=O)N[C@H]1Cc2ccc(Cn3cc(CCO)c(C(F)(F)F)n3)cc2C1 | 1.26 | 
14 | O=S(=O)(N[C@@H]1Cc2ccc(Cn3cc(CO)c(C(F)(F)F)n3)cc2C1)C1CC1 | 2.51 | 
15 | Cn1cc(S(=O)(=O)NC2CCc3cc(Cn4cc(CO)c(C(F)(F)F)n4)ccc32)c(C(F)(F)F)n1 (stereo not given) | 1.26 | 
16 | O=S(=O)(N[C@@H]1Cc2ccc(Cn3cc(CO)c(C(F)(F)F)n3)cc2C1)C(F)(F)F | 2.51 | solubility [10]: 84 µg/mL (≈ 189 µM); clearance [3]: < 12 µL/min/mg; clearance [4]: < 12 µL/min/mg; Stability [11]: < 6 µL/min; Papp A→B [5]: 16.9 ×10⁻⁶ cm/s; Papp B→A [6]: 26.4 ×10⁻⁶ cm/s; clearance [12]: 1.9 mL/min/kg; Vd [13]: 1 L/kg; half-life [2]: 7.4 h; bioavailability [14]: 100%; Cmax [15]: 120 nM

More lines, main results first:

Row | EC50 [1] [µM] | SMILES | other results
17 | 0.1 | CC(C)S(=O)(=O)NC1CCc2cc(Cn3cc(CO)c(C(F)(F)F)n3)ccc21 (stereo not given) | 
18 | 0.398 | CCS(=O)(=O)N[C@H]1Cc2ccc(Cn3cc(CO)c(C(F)(F)F)n3)cc2C1 | 
19 | 0.501 | CS(=O)(=O)NC1CCc2cc(Cn3cc(CO)c(C(F)(F)F)n3)ccc21 (stereo not given) | 
20 | 0.794 | CCNCc1cn(CC(=O)Nc2sc3c(c2C(N)=O)CCCC3)nc1C(F)(F)F | half-life [2]: 1.1 h
21 | 0.501 | CC(C)S(=O)(=O)N[C@H]1Cc2ccc(Cn3cc(CO)c(C(F)(F)F)n3)cc2C1 | microsomal CLint [3]: 31 µL/min/mg; microsomal CLint [4]: 23 µL/min/mg; Papp A→B [5]: 12.8 ×10⁻⁶ cm/s; Papp B→A [6]: 29 ×10⁻⁶ cm/s
22 | 0.398 | NC(=O)c1c(NC(=O)Cn2cc(CO)c(C(F)(F)F)n2)sc2c1CCCC2 | solubility [10]: 20 µg/mL (≈ 49.7 µM)
23 | 0.794 | CC(C)S(=O)(=O)N[C@H]1Cc2ccc(Cn3cc(CO)c(C(F)(F)F)c3)cc2C1 | 
24 | 0.1 | CC(C)S(=O)(=O)N[C@H]1Cc2ccc(Cn3nc(C(F)(F)F)cc3C(F)(F)F)cc2C1 | solubility [10]: < 1 µg/mL
25 | 0.158 | O=S(=O)(NC1CCc2cc(Cn3cc(CO)c(C(F)(F)F)n3)ccc21)C1CC1 (stereo not given) | 
26 | 0.398 | CC(C)S(=O)(=O)N[C@@H]1Cc2ccc(Cn3cc(CO)c(C(F)(F)F)n3)cc2C1 | 
